In experiment [1] the target is D(3) dopamine receptor (Homo sapiens, UniProt P35462). Nature of the experiment: Displacement of [3H]N-methylspiperone from human D3R receptor expressed in HEK293T cell membrane incubated for 1 hr by MicroBeta scintillation counting method. The experiment is classed as cell membranes. Put shortly:
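Membranes from stably transfected HEK293 cells (hD2L, hD3 or hD4.4), 20 μg (D2, D3) or 30 μg (D4) protein/well. Incubated 1 h at room temperature in EBSS binding buffer, pH 7.4, with 0.4 nM [3H]N-methylspiperone and 10 half-log dilutions in triplicate. 10 μM (+)-butaclamol defines nonspecific binding. GF filtration, scintillation counting. Ki by Cheng–Prusoff from ≥3 experiments; selectivity is the Ki ratio.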
On the technique in general: Displacement assays read how much labelled ligand stays bound in the presence of the test substance.

The nature of experiment [2]: Selectivity ratio of Ki for displacement of [3H]N-methylspiperone from human D3R expressed in HEK293T cell membrane to Ki for displacement of [3H]N-methylspiperone from human D4.4 receptor expressed in HEK293T cell membrane.
The target in experiment [3] is T1, D(4) dopamine receptor (Homo sapiens, UniProt P21917).
T1 sequence (P21917 whole entry): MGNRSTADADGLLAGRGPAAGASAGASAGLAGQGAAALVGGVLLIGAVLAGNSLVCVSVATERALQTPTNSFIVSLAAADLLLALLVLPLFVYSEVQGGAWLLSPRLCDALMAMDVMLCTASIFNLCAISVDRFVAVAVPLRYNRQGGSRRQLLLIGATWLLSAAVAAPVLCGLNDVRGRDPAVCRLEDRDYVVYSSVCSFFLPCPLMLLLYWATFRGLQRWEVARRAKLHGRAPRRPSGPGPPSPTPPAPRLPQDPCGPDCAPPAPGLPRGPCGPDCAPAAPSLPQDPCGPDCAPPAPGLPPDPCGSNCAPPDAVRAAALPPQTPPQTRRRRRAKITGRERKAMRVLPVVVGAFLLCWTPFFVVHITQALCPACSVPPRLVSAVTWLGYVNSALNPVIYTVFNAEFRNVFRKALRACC
As to the kind of experiment: Displacement of [3H]N-methylspiperone from human D4.4 receptor expressed in HEK293T cell membrane incubated for 1 hr by MicroBeta scintillation counting method. In kind it is cell membranes.

For experiment [4], the target named is D(2) dopamine receptor (Homo sapiens, UniProt P14416). Nature of the experiment: Displacement of [3H]N-methylspiperone from human D2L receptor expressed in HEK293T cell membrane incubated for 1 hr by MicroBeta scintillation counting method. The experiment is classed as cell membranes. Put shortly:
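Membranes from stably transfected HEK293 cells (hD2L, hD3 or hD4.4), 20 μg (D2, D3) or 30 μg (D4) protein/well. Incubated 1 h at room temperature in EBSS binding buffer, pH 7.4, with 0.4 nM [3H]N-methylspiperone and 10 half-log dilutions in triplicate. 10 μM (+)-butaclamol defines nonspecific binding. GF filtration, scintillation counting.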

Experiment [5] in a line: Selectivity ratio of Ki for displacement of [3H]N-methylspiperone from human D2L receptor expressed in HEK293T cell membrane to Ki for displacement of [3H]N-methylspiperone from human D4.4 receptor expressed in HEK293T cell membrane.
Experiment [6] relates to U-251. Nature of the experiment: Cytotoxicity against human U-251 cells assessed as reduction in cell viability at 10 uM incubated for 24 hrs by MTS assay. In kind it is functional, cell-based. Put shortly: (§1)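 Cells seeded at 5,000/well and grown to 80% confluence: T98 and U251 in EMEM with 10% serum; GSC#83 as spheres in serum-free DMEM/F12 with EGF and bFGF. Treated 24 h at 5–50 μM in DMSO, with a DMSO vehicle control. MTS reagent added and formazan absorbance read at 490 nm. n = 6; two-way ANOVA.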
For orientation: Tetrazolium assays rely on reduction of a dye to a coloured formazan, in cell work by metabolically active cells.

Experiment [7] relates to U-251. As to the kind of experiment: Cytotoxicity against human U-251 cells assessed as reduction in cell viability at 5 to 50 uM incubated for 24 hrs by MTS assay. The note with it: dose 5-50 µM. In kind it is functional, cell-based. Put shortly:
as §1

The test system of experiment [8] is GSC#83. Nature of the experiment: Cytotoxicity against human GSC#83 cells assessed as reduction in cell viability at 10 uM incubated for 24 hrs by MTS assay. In kind it is functional, cell-based. In a few lines: as §1
Experiment [9] relates to T98G. Nature of the experiment: Cytotoxicity against human T98G cells assessed as reduction in cell viability at 5 to 50 uM incubated for 24 hrs by MTS assay. The experiment is classed as functional, cell-based. Conditions: dose 5-50 µM. Put shortly:
as §1

The test system of experiment [10] is GSC#83. Nature of the experiment: Cytotoxicity against human GSC#83 cells assessed as reduction in cell viability at 5 to 50 uM incubated for 24 hrs by MTS assay. In kind it is functional, cell-based. The note with it: dose 5-50 µM. In a few lines:
as §1

For experiment [11], the system named is T98G. Nature of the experiment: Cytotoxicity against human T98G cells assessed as reduction in cell viability at 10 uM incubated for 24 hrs by MTS assay. In kind it is functional, cell-based. In a few lines: as §1
Experiment [12] addresses T2, D(4) dopamine receptor (Homo sapiens) (UniProt P21917).
T2 sequence (whole entry): T1 sequence (P21917 whole entry)
As to the kind of experiment: Agonist activity at D4R (unknown origin) expressed in human HEK293T cells assessed as G0 protein activation measured after 2.5 mins by BRET assay relative to control. In kind it is functional, cell-based. The note with it: filed as agonist. In a few lines: (§2)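 Transiently transfected HEK293T cells (15 μg plasmid cDNA, polyethyleneimine, 6 h, assayed after 48 h). Gαi1 or GαoA fused to RLuc8 and Gγ2 to mVenus for G protein activation; D4 receptor fused to RLuc8 and β-arrestin to mVenus for recruitment. About 2×10^5 cells/well in PBS with 0.1% glucose and 200 μM Na bisulfite. Coelenterazine H 5 μM. Read 530/485 nm; RLuc8-only background subtracted.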
(In general: In BRET a luciferase serves as donor, and the signal depends on an acceptor being close.)

Experiment [13] concerns the target T2, D(4) dopamine receptor (Homo sapiens). As to the kind of experiment: Agonist activity at D4R (unknown origin) expressed in human HEK293T cells assessed as Gi protein activation measured after 2.5 mins by BRET assay relative to control. In kind it is functional, cell-based. The note with it: filed as agonist. In a few lines:
as §2

Experiment [14] shares this target. As to the kind of experiment: Agonist activity at D4R (unknown origin) expressed in human HEK293T cells assessed as beta arrestin-2 recruitment measured after 2.5 mins by BRET assay relative to control. Conditions: filed as agonist. The experiment is classed as functional, cell-based. In a few lines: as §2

Activity calls are given as the source filed them. No cut-off for these calls is given here.

Chain of D(3) dopamine receptor (P35462 whole entry): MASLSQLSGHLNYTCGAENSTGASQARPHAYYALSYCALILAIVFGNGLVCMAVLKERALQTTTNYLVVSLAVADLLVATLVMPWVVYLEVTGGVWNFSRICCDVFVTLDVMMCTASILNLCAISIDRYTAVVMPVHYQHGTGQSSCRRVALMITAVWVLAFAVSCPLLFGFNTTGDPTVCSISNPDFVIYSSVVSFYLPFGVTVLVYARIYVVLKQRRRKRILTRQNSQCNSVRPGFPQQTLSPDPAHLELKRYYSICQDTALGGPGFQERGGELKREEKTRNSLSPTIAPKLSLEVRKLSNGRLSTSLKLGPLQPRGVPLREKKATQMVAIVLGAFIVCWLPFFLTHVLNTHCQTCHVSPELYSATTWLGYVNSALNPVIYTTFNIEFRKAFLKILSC
Chain of D(2) dopamine receptor (P14416 whole entry): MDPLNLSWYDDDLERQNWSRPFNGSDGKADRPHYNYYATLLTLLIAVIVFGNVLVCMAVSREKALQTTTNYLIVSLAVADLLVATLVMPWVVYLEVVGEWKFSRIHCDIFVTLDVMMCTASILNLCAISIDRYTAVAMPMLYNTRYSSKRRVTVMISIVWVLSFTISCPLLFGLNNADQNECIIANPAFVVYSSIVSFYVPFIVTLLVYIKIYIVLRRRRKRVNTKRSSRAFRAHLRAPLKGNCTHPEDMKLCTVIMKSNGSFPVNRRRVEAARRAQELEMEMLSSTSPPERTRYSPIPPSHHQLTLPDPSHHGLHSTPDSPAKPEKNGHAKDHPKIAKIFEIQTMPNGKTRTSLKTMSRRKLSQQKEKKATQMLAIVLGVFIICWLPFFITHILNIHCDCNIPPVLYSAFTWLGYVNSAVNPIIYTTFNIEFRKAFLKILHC

Regarding `COc1cccc(N2CCN(CCCN3C(=O)CCc4ccccc43)CC2)c1`, the inhibition constant (Ki) (usually a dissociation constant, usually derived from enzyme kinetics or from competition with a known ligand) is 1550 nM in experiment [1], 4.17 nM in [3] and 3090 nM in experiment [4]. In addition, the Ratio Ki in experiment [2] worked out at 372; in experiment [5], 741.

Turning to `c1ccc(N2CCN(CCCc3nc4ccccc4s3)CC2)cc1`, the Ki is 692 nM in experiment [1], 10.2 nM in experiment [3] and 1780 nM in [4]. Also, the figures for the Ratio Ki in experiment [2] and in experiment [5] were 68 and 174, respectively.

On to `COc1ccccc1N1CCN(CCCN2C(=O)CCc3ccccc32)CC1`, for which the figures for the inhibition constant Ki in experiment [1], in experiment [3] and in experiment [4] were 100 nM, 0.617 nM and 81.3 nM, respectively. The Ratio Ki in experiment [2] stood at 162; in [5], 132.

`Fc1ccc(N2CCN(CCC3OCCc4ccccc43)CC2)cc1` (stereo unspecified): the outcome in experiment [6], in [7], in experiment [8], in [9], in experiment [10] and in [11] was Active.

In the case of `NCCc1ccc(O)c(O)c1`, the Emax in experiment [12], in experiment [13] and in experiment [14] was 100% in each case.

On to `Cc1cccc(N2CCN(CCCN3C(=O)CCc4ccccc43)CC2)c1`, for which the Ki is 794 nM in experiment [1], 1.78 nM in experiment [3] and 1450 nM in experiment [4]. Moreover, the Ratio Ki in [2] worked out at 447; in experiment [5], 813.

As for `Cc1ccccc1N1CCN(CCCN2C(=O)CCc3ccccc32)CC1`, the Ki in [1] was 275 nM; in experiment [3] it was 1.35 nM; in experiment [4], 398 nM. Also, the Ratio Ki in experiment [2] is 204; in experiment [5], 295.

Regarding `O=C1CCc2ccccc2N1CCCN1CCN(c2ccc([N+](=O)[O-])cc2)CC1`, the results for the Ki in experiment [1], in [3] and in experiment [4] were 11000 nM, 6.61 nM and 24000 nM, respectively. For the same molecule, the Ratio Ki in experiment [2] stood at 1660; in experiment [5], 3630.

On to `c1ccc(N2CCN(CCCN3CCCc4ccccc43)CC2)cc1`, for which the Ki in [1] was 562 nM; in [3], 2.63 nM; in experiment [4] it was 708 nM. The results for the Ratio Ki in experiment [2] and in experiment [5] were 214 and 269, respectively.

As to `N#Cc1ccccc1N1CCN(CCCN2C(=O)CCc3ccccc32)CC1`, the values for the Ki in experiment [1], in experiment [3] and in experiment [4] were 339 nM, 1.07 nM and 355 nM, respectively. In addition, the Ratio Ki came to 316 in experiment [2] and 331 in experiment [5].

On to `O=C1CCc2ccccc2N1CCCN1CCN(c2cccc([N+](=O)[O-])c2)CC1`, for which the results for the inhibition constant Ki in experiment [1], in experiment [3] and in experiment [4] were 1260 nM, 3.55 nM and 2510 nM, respectively. In addition, the Ratio Ki in experiment [2] is 355; in experiment [5], 708.

For the molecule `Cn1nnc2c(C(N)=O)ncn2c1=O`, the outcome in experiment [6], in experiment [7], in [8], in [9], in experiment [10] and in experiment [11] was Active.

Take `O=C1CCc2ccccc2N1CCCN1CCN(c2ccc(Cl)c(Cl)c2)CC1`: the Ki is 631 nM in experiment [1], 0.871 nM in experiment [3] and 955 nM in experiment [4]. The Ratio Ki in experiment [2] turned out to be 725; in experiment [5], 1100.

For `c1ccc(N2CCN(CCCc3nc4ccccc4o3)CC2)cc1`, the Ki is 813 nM in experiment [1], 37.2 nM in experiment [3] and 1700 nM in [4]. For the same molecule, the Ratio Ki in [2] worked out at 22; in [5] it was 46.

On to `O=C1CCc2ccccc2N1CCCCN1CCN(c2ccccc2)CC1`, for which the inhibition constant Ki in experiment [1] is 81.3 nM; in [3] it was 4.27 nM; in [4], 1120 nM. Besides, the Ratio Ki in experiment [2] was determined as 19; in [5], 263.

Turning to `c1ccc(N2CCN(CCCc3nc4ccccc4[nH]3)CC2)cc1`, the values for the Ki in experiment [1], in [3] and in [4] were 832 nM, 30.2 nM and 6170 nM, respectively. Besides, the Ratio Ki in experiment [2] was found to be 28; in [5] it was 204.

`O=C1CCc2ccccc2N1CCCN1CCN(c2ccccc2[N+](=O)[O-])CC1`: the values for the Ki in experiment [1], in experiment [3] and in [4] were 129 nM, 0.407 nM and 132 nM, respectively. The Ratio Ki amounted to 316 in experiment [2] and 324 in experiment [5].

Regarding `O=C1CCc2ccccc2N1CCCN1CCN(c2cccc(Cl)c2Cl)CC1`, the Ki in experiment [1] is 21.4 nM; in experiment [3], 0.692 nM.

As for `c1ccc(N2CCN(CCCn3cnc4ccccc43)CC2)cc1`, the results for the Ki in experiment [1], in experiment [3] and in experiment [4] were 8910 nM, 12.3 nM and 12000 nM, respectively. For the same molecule, the Ratio Ki in [2] stood at 719; in experiment [5] it was 977.

Regarding `CCCCC1CCN(CCCN2C(=O)CCc3ccccc32)CC1`, the Ratio Ki in experiment [2] worked out at 631; in experiment [5], 691.

For the molecule `O=C1CCc2ccccc2N1CCCN1CCN(c2ccc(Cl)cc2Cl)CC1`, the inhibition constant Ki is 501 nM in [1], 0.676 nM in experiment [3] and 550 nM in [4]. Further, the Ratio Ki in experiment [2] turned out to be 744; in experiment [5], 827.

As for `c1ccc(N2CCN(CCCn3ccc4ccccc43)CC2)cc1`, the Ki in experiment [1] is 490 nM; in experiment [3], 1.91 nM; in experiment [4], 724 nM. Also, the Ratio Ki in [2] was 257; in experiment [5], 380.

`O=C1CCc2ccccc2N1CCN1CCN(c2ccccc2)CC1`: the inhibitory constant (Ki) is 1070 nM in [1], 63.1 nM in experiment [3] and 12900 nM in experiment [4]. The Ratio Ki in experiment [2] was 17; in [5], 204.

As to `O=C1CCc2ccccc2N1CCCN1CCN(c2ncccn2)CC1`, the inhibition constant (Ki) was 2290 nM in experiment [1], 4.47 nM in experiment [3] and 3980 nM in experiment [4]. The figures for the Ratio Ki in experiment [2] and in experiment [5] were 513 and 891, respectively.

`O=C1CCc2ccccc2N1CCCN1CCN(c2ccccc2)CC1`: the Ratio Ki in [2] was determined as 457; in experiment [5], 380.

On to `O=C1CCc2ccccc2N1CCCCCN1CCN(c2ccccc2)CC1`, for which the inhibition constant Ki was 195 nM in experiment [1], 23.4 nM in experiment [3] and 282 nM in experiment [4]. Further, the figures for the Ratio Ki in experiment [2] and in experiment [5] were 8 and 12, respectively.

The values above are taken from ChEMBL document CHEMBL5104176 (J Med Chem, 2022).
